Screens: PubChem, several laboratories
PfM18AAP inh: PfM18AAP enzyme inhibition; recombinant PfM18AAP, H-Glu-NHMec fluorogenic cleavage; inhibition, % at 7.35 µM; 290,000 compounds, 1.2% hits;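 active means inhibition above the campaign mean inhibition over all tested compounds plus 3 SD, cut at about 28% in these data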;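 further: 0% = plate median of test compound wells and 100% = 2 mM ZnCl2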
NS3 helicase inh: inhibitors of Hepatitis C virus NS3 helicase | NS3 helicase DNA unwinding, Cy5 molecular beacon fluorescence | 290,000 compounds, 0.56% hits | AID 1800 | inhibition, % at 10.9 µM;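 active means inhibition above the mean of all tested compounds plus 3 SD, set per campaign, cut at about 35% in these data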;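 further: 0% = DMSO wells and 100% = thioflavine S control wells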
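assay system = NS3 helicase fragment of HCV | buffer or medium = MOPS pH 6.5, MgCl2, DTT, Tween20, BSA | timing = 60 min unwinding reaction at 25 °C after ATP addition | signal = Cy5 beacon fluorescence read at start and 1 h | read-out basis = % inhibition of unwinding | control set = low DMSO, high thioflavine S at 110 µM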
HCV core dimer: blocks dimerization of HCV core protein | inhibition, % at 5 µM | 300,000 compounds, 0.33% hits | TR-FRET GST/Flag-core106 dimerization, 1536-well;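 active means inhibition above the mean of all tested compounds plus 3 SD, set per screening campaign, cut at about 45% in these data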
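assay system = GST-tagged and Flag-tagged HCV core protein residues 1-106 | controls = unlabelled core106 and no-GST-core106 wells | incubation = compound-protein-antibody incubation 4 h at 22.5 °C | probe or stimulus = Eu donor and XL665 acceptor anti-tag antibodies | read-out = % inhibition based on acceptor/donor emission ratio | signal = TR-FRET 671 and 617 nm emission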
ALR inh: human ALR oxidase inhibition via reduced H2O2; AID 485317; 290,000 compounds, 3.8% hits; P55789; purified ALR, DTT oxidation, H2O2 HRP-luminol luminescence; inhibition, % (concentration not given with the values);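 active means mean replicate inhibition above about 79%, with every replicate also reaching it, limit read from the data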
Target sequence (P55789 whole entry, looked up): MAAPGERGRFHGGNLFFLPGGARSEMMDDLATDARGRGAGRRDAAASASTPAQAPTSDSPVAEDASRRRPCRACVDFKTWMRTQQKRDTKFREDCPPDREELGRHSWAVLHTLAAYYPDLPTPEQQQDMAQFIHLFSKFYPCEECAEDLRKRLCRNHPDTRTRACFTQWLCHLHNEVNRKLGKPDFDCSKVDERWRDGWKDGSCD
ZTA counter: ZTA (EBV) inhibition in EBNA-1 counter-screen | P03206 | ZTA-DNA binding, fluorescence polarization | inhibition, % at 11 µM | 320,000 compounds, 0.15% hits; in the data active means inhibition above about 33%
Target sequence (P03206 whole entry, looked up): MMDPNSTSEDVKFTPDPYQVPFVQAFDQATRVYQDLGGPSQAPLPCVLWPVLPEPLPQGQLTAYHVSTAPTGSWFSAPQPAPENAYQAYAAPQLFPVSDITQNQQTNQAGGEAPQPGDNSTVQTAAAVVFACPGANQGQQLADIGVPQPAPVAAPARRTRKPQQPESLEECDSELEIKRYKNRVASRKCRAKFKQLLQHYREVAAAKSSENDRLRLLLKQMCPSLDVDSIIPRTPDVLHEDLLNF
EBNA-1 inhibitor: blocks EBNA-1 binding to DNA; inhibition, % at 14.8 µM; 300,000 compounds, 0.34% hits; EBNA-1 DNA binding, fluorescence polarization; in the data active means inhibition above about 28%
Active calls of the source: *. Compounds with a hit are over-represented: about 5.2% of the library has one in this group of screens.

Results for CC(=O)Nc1ccc(N(C(=O)c2ccco2)C(C(=O)NC2CCCCC2)c2ccccc2)cc1 (stereo not given) ?
PfM18AAP inh: 2.1; NS3 helicase inh: 1.9; HCV core dimer: 2.4; ZTA counter: -13.3; EBNA-1 inhibitor: -17.2

Results for CC(=O)Nc1ccc(NC(=O)CC(c2ccccc2)c2ccccc2)cc1 ?
PfM18AAP inh: -0.4; NS3 helicase inh: -9.7; HCV core dimer: 5.2; ALR inh: -10.5; ZTA counter: -0.4; EBNA-1 inhibitor: -11.3

What do the screens show for `CC1=C(C(=O)OC(C)C)C(c2cccs2)NC(=S)N1` (stereo not given)?
PfM18AAP inh: -2.9; NS3 helicase inh: 9.9; HCV core dimer: 7.5; ALR inh: -11.4; ZTA counter: -13.2; EBNA-1 inhibitor: -6.8

What do the screens show for `CCOc1ccc(N2C(=O)CSC2c2ccncc2)cc1` (stereo not given)?
PfM18AAP inh: -7.5; NS3 helicase inh: -2.0; HCV core dimer: -1.6; ALR inh: 99.6*; ZTA counter: -21.1; EBNA-1 inhibitor: -4.0

How did Cc1ccc(S(=O)(=O)N(C)C)cc1NC(=O)COC(=O)c1ccc2ccccc2n1 do in these assays?
ZTA counter: 7.3

What do the screens show for `S=c1[nH]nc(CN2CCCCC2)n1-c1ccc(Cl)cc1`?
PfM18AAP inh: 13.0; NS3 helicase inh: 5.8; HCV core dimer: 1.4; ALR inh: 19.4; ZTA counter: 6.5; EBNA-1 inhibitor: 7.0

What do the screens show for `Cc1cc(NC(=O)CSCC(=O)Nc2nc3ccccc3s2)no1`?
ALR inh: -0.3; ZTA counter: 6.3

How did Nc1nc(CSc2ncn(-c3ccccc3)n2)cs1 do in these assays?
PfM18AAP inh: 3.8; NS3 helicase inh: -9.5; HCV core dimer: -1.1; ALR inh: 97.9*; ZTA counter: 0.1; EBNA-1 inhibitor: -3.8

Results for O=c1c2c3c(sc2n2cnnc2n1Cc1ccccc1)CN(Cc1ccccc1)CC3 ?
PfM18AAP inh: 9.7; NS3 helicase inh: -28.7; HCV core dimer: 51.0*; ALR inh: -7.0; ZTA counter: -5.2; EBNA-1 inhibitor: -6.8

How did Cc1ccc(CS(=O)Cc2ccc(C(=O)N3CCN(c4ccccc4)CC3)o2)cc1 (stereo not given) do in these assays?
PfM18AAP inh: 0.8; NS3 helicase inh: -7.6; HCV core dimer: 0.1; ALR inh: 94.3*; ZTA counter: 8.8; EBNA-1 inhibitor: -3.2

How did CN(C)c1ccc(N=Nc2ccc(S(=O)(=O)O)cc2)c2ccccc12 do in these assays?
PfM18AAP inh: 2.7; NS3 helicase inh: 21.0; HCV core dimer: -12.8; ALR inh: 98.8*; ZTA counter: 15.8; EBNA-1 inhibitor: -4.1

What do the screens show for `O=C(c1cccs1)N1CCN=C1SCc1cccnc1`?
PfM18AAP inh: 2.6; NS3 helicase inh: 5.0; HCV core dimer: -2.8; ALR inh: 98.7*; ZTA counter: -8.6; EBNA-1 inhibitor: -6.6

Results for Cc1cccc(OCc2nn[nH]n2)c1C ?
PfM18AAP inh: 3.1; NS3 helicase inh: -1.2; HCV core dimer: 8.2; ZTA counter: 9.3; EBNA-1 inhibitor: 4.7

What do the screens show for `COc1ccc(N2CCN(CC(O)COc3ccc(F)cc3)CC2)cc1` (stereo not given)?
PfM18AAP inh: 3.0; NS3 helicase inh: -10.4; HCV core dimer: -11.1; ALR inh: 98.7*; ZTA counter: -5.9; EBNA-1 inhibitor: -3.1

What do the screens show for `N#C/C(=C\c1ccc(OC(=O)c2ccc(Cl)s2)cc1)c1nc2ccccc2[nH]1`?
PfM18AAP inh: 4.5; NS3 helicase inh: 9.8; HCV core dimer: 5.6; ALR inh: -15.3; ZTA counter: -13.8; EBNA-1 inhibitor: 11.6

What do the screens show for `CCCCCCCCCCCCN1[C@@H](CC(C)=O)c2cc(C(F)(F)F)ccc2S1(=O)=O`?
HCV core dimer: 5.4; ALR inh: -4.4; ZTA counter: -1.5; EBNA-1 inhibitor: -11.1

Results for O=c1oc2ccccc2nc1/C=C(O)/C=C\c1ccccc1 ?
PfM18AAP inh: 21.2; NS3 helicase inh: 34.5; HCV core dimer: 50.2*; ALR inh: 57.6; ZTA counter: -24.2; EBNA-1 inhibitor: -9.2

How did N#Cc1c(N)c(C(=O)c2ccccc2)n2c1CCC2 do in these assays?
PfM18AAP inh: -3.3; NS3 helicase inh: 6.0; HCV core dimer: 3.4; ALR inh: 92.2*; ZTA counter: -9.0; EBNA-1 inhibitor: -4.1

Results for COc1ccccc1OC(=O)c1cc2ccccc2oc1=O ?
PfM18AAP inh: 6.3; NS3 helicase inh: -1.0; HCV core dimer: -3.1; ALR inh: 28.3; ZTA counter: 9.8; EBNA-1 inhibitor: 5.7

How did Cc1ccc(-c2nc3sc4c(N)ncnc4c3c3c2CCCC3)cc1 do in these assays?
PfM18AAP inh: 0.5; NS3 helicase inh: -4.4; HCV core dimer: 13.3; ALR inh: 0.3; ZTA counter: -2.2; EBNA-1 inhibitor: 1.2

Results for Cc1cc(SC#N)cc(C)c1NC(=O)CCl ?
PfM18AAP inh: -16.1; NS3 helicase inh: -3.6; HCV core dimer: -14.0; ALR inh: inconclusive; ZTA counter: -12.2; EBNA-1 inhibitor: -0.4

Results for CC(C)OCCCNC(=O)c1cc(-c2cccnc2)nc2ccccc12 ?
PfM18AAP inh: -1.4; NS3 helicase inh: -2.8; HCV core dimer: 3.7; ALR inh: -8.1; ZTA counter: 12.4; EBNA-1 inhibitor: -2.4

What do the screens show for `Cc1ccc(CN2CCSc3ccc(C(=O)NC4CCCC4)cc32)cc1`?
PfM18AAP inh: -2.2; NS3 helicase inh: -8.7; HCV core dimer: 3.3; ALR inh: 9.9; ZTA counter: -5.1; EBNA-1 inhibitor: -3.1

What do the screens show for `CC(=O)N/N=C/c1cc(C)n(-c2ccc(Br)cc2)c1C`?
PfM18AAP inh: 1.4; NS3 helicase inh: 7.0; HCV core dimer: 2.4; ALR inh: 97.6*; ZTA counter: 2.3; EBNA-1 inhibitor: 2.1

How did CCn1c(C)nnc1SCC(=O)Nc1ccc(N2CCOCC2)cc1 do in these assays?
PfM18AAP inh: -13.8; NS3 helicase inh: -14.6; HCV core dimer: 1.4; ALR inh: 88.0*; ZTA counter: -0.3; EBNA-1 inhibitor: 3.2

Results for CC(C)C(c1nnnn1C1CCCC1)N1CCc2ccccc21 (stereo not given) ?
PfM18AAP inh: -0.8; NS3 helicase inh: 0.9; HCV core dimer: -4.1; ALR inh: 99.0*; ZTA counter: -16.5; EBNA-1 inhibitor: 14.6

How did CC1(C)Oc2ccc(C(=O)NNC(=O)Nc3ccccc3)cc2NC1=O do in these assays?
PfM18AAP inh: 23.2; NS3 helicase inh: 1.3; HCV core dimer: 8.9; ALR inh: 7.8; ZTA counter: 12.3; EBNA-1 inhibitor: -1.5

Results for Cc1ccc(-c2nc3ccccc3s2)cc1NC(=S)NC(=O)/C=C/c1ccco1 ?
PfM18AAP inh: -2.6; NS3 helicase inh: 4.3; HCV core dimer: 51.7*; ALR inh: 4.3; ZTA counter: -9.0; EBNA-1 inhibitor: -5.7

What do the screens show for `Cc1ccc(NC(=O)CN(c2ccc3c(c2)OCO3)S(=O)(=O)c2c(C)n[nH]c2C)cc1`?
PfM18AAP inh: 3.7; NS3 helicase inh: -1.1; HCV core dimer: 6.1; ALR inh: 90.4*; ZTA counter: -6.9; EBNA-1 inhibitor: -3.0
